# Columns and labels:
# [1] = test system: HeLa cells; assay: Antiproliferative activity against HeLa cells; assay type: cell-based; details: Homo sapiens, 48 h, read-out: HeLa IC50
# How it was run: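 HeLa cells from ATCC in RPMI-1640 with 10% FBS and 1% penicillin-streptomycin at 37 °C, 5% CO2. Seeded at 10000 cells/well one day before treatment. Test compound added from DMSO solution and incubated for 48 h, then CCK-8 reagent added and absorbance read at 450 nm. IC50 is the mean of three independent determinations from triplicate samples.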
# [2] = Plasma protein binding, mouse; assay type: in vitro ADME
# [3] = Microsomal stability in human liver microsomes; assay type: in vitro ADME; details: percentage remaining after 30 min, NADPH
# [4] = Microsomal stability in mouse liver microsomes; assay type: in vitro ADME; details: percentage remaining after 30 min, NADPH
# [5] = Plasma protein binding, human; assay type: in vitro ADME
# [6] = test system: tubulin; assay: Tubulin polymerization assay; assay type: biochemical; details: 0 to 8 μM, 1 h at 37 °C, absorbance 340 nm
# How it was run: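 Commercial tubulin polymerization kit used per the manufacturer's protocol. Test compound mixed with tubulin in the supplied general tubulin buffer. Polymerization followed by absorbance at 340 nm for 1 h at 37 °C. Curves compared by two-way ANOVA.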
# [7] = test system: HeLa cells; assay: Cell cycle assay in HeLa cells; assay type: cell-based; details: 48 h treatment
# How it was run: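 HeLa cells (1 × 10^6) grown in 6-well plates and treated with test compound at several concentrations for 48 h. Cells harvested, fixed in 70% ethanol, held at −20 °C for 12 h, then stained with Muse cell cycle reagent for 30 min at room temperature in the dark. Phase distribution read on a Muse cell analyzer. G2/M percentages compared by one-way ANOVA.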
IC50 [1] [nM],fraction unbound [2],Microsomal stability (%) Human [3] [%],Microsomal stability (%) Mouse [4] [%],fraction unbound [5],SMILES,effect on tubulin polymerization [6],cell cycle effect [7]
340 ± 110,,,,,O=C(Cn1ccc(-c2ccc(OCCN3CCOCC3)cc2)cc1=O)NCc1ccc(F)cc1 [Compound 57],,
250 ± 60,0.04,20.2 ± 2.3,50.6 ± 1.2,0.171,Cc1ccc(CNC(=O)Cn2ccc(-c3ccc(OCCN4CCOCC4)cc3)cc2=O)cc1 [Compound 56],,
44 ± 11,0.152,,,0.187,"O=C(Cc1ccc(-c2ccc(OCCN3CCOCC3)cc2)cn1)NCc1ccccc1 [Compound 8, Tirbanibulin, reference compound]",microtubule destabilizers,G2/M phase arrest
